Data on six molecules can be found in ChEMBL document CHEMBL1122233, “Antihypertensive 9-substituted 1-oxa-4,9-diazaspiro[5.5]undecan-3-ones” (J Med Chem, 1983).

Assay [1] deals with Rattus norvegicus. Kind of assay: Percentage fall in systolic blood pressure after 3 hr at 12.5 mg/kg given perorally. The assay is classed as functional, organism-based. Set-up: dose 12.5 mg/kg. The following applies: Artery. Put shortly: (§1)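 Male Okamoto-Aoki spontaneously hypertensive rats, trained, in groups of four matched for mean systolic pressure; five treated groups and one vehicle control run concurrently. Oral dosing in water (solution or suspension, 0.1 mL/10 g) on two consecutive mornings. On day 2, rats were restrained at 30.0 ± 1.0 °C and tail-cuff systolic pressure recorded at 1–4 h; percent fall versus control, 1-tail t test, p ≤ 0.05.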

Assay [2] deals with Rattus norvegicus. Briefly: Percentage fall in systolic blood pressure after 2 hr at 25 mg/kg given perorally. The assay is classed as functional, Artery. To be noted: route oral. Put shortly:
as §1

Assay [3] deals with T1, Adrenergic receptor alpha-2 (Rattus norvegicus, UniProt P22086+P19328+P22909).
T1 sequence (P22086 whole entry): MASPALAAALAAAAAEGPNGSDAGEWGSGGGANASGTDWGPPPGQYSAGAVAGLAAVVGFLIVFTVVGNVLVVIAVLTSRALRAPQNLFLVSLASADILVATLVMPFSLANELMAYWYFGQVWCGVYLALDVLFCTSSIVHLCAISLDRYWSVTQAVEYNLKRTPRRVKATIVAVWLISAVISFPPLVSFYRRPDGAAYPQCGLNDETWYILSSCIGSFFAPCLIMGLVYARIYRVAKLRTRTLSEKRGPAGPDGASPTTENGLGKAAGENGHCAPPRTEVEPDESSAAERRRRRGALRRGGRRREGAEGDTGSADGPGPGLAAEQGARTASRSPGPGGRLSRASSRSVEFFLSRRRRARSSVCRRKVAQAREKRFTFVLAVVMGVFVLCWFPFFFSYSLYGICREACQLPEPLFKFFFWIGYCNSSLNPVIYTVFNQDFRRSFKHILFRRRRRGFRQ
T1 sequence (P19328 whole entry): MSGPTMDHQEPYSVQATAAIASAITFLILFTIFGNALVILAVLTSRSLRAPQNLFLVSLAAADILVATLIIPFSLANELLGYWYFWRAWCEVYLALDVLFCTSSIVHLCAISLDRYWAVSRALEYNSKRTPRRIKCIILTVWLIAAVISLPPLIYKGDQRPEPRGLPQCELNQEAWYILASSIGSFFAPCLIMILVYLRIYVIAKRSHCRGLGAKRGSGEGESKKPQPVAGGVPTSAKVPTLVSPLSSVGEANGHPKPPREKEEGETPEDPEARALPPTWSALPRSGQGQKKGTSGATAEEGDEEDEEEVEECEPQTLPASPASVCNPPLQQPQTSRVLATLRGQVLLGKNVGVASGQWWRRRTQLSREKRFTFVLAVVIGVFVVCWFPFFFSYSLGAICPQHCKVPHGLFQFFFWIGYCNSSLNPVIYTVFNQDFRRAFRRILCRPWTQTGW
T1 sequence (P22909 whole entry): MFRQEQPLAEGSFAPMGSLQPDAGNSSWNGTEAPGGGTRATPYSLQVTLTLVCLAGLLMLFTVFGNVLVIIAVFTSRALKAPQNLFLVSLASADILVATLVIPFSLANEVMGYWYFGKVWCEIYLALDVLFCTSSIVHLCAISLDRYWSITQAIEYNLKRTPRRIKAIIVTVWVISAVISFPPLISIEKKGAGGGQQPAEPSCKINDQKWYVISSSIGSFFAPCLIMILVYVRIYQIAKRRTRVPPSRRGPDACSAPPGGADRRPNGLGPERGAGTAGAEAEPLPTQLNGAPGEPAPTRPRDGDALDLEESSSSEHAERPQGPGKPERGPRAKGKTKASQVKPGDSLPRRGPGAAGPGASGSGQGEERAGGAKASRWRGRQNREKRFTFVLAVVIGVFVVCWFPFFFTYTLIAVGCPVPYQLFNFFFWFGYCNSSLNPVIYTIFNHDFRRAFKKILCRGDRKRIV
Briefly: Affinity for alpha-2 adrenergic receptor of rat cerebral cortex was determined by ligand binding using [3H]yohimbine. The assay is classed as tissue-based. Summed up: (§2)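 Washed rat cerebral cortex membranes (homogenised in 50 mM Tris-HCl pH 7.8, pelleted at 48000g, washed 3 times) at 2.5 mg/mL protein. […] Ice-cold buffer stop, then filtration. Nonspecific binding defined with 200 μmol norepinephrine. KI from IC50 by Cheng-Prusoff, given as negative log.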

Assay [4] relates to Rattus norvegicus. Kind of assay: (§3) Percentage fall in systolic blood pressure after 1 hr at 25 mg/kg given perorally. The assay is classed as functional, Artery. The following applies: route oral. Summed up:
as §1

Assay [5] relates to Rattus norvegicus. Kind of assay: (§4) Percentage fall in systolic blood pressure after 4 hr at 25 mg/kg given perorally. The class given is functional, Artery. To be noted: route oral. Put shortly:
as §1

Assay [6] has as its system Rattus norvegicus. Kind of assay: Percentage fall in systolic blood pressure after 4 hr at 12.5 mg/kg given perorally. Set-up: dose 12.5 mg/kg. The following applies: Artery. The assay is classed as functional, organism-based. Summed up: as §1
Assay [7] has as its system Rattus norvegicus. Kind of assay: Percentage fall in systolic blood pressure after 2 hr at 12.5 mg/kg given perorally. To be noted: Artery. The assay is classed as functional, organism-based. Also noted: dose 12.5 mg/kg. Summed up:
as §1

The target in assay [8] is T2, Adrenergic receptor alpha-1 (Rattus norvegicus, UniProt P15823+P23944+P43140).
T2 sequence (P15823 whole entry): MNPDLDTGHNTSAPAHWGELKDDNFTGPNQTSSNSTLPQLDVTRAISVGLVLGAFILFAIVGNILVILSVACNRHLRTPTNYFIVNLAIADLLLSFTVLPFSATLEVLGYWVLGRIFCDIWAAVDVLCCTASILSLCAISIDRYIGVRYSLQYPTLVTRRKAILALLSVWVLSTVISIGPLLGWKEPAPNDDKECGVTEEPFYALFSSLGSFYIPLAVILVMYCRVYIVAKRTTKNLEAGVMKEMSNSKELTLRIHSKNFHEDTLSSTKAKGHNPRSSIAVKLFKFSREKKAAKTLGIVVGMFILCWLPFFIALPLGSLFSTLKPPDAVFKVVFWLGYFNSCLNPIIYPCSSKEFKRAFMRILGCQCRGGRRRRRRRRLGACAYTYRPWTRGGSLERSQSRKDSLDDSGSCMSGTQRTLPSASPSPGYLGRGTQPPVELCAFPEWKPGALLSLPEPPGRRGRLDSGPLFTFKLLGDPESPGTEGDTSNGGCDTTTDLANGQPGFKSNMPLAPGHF
T2 sequence (P23944 whole entry): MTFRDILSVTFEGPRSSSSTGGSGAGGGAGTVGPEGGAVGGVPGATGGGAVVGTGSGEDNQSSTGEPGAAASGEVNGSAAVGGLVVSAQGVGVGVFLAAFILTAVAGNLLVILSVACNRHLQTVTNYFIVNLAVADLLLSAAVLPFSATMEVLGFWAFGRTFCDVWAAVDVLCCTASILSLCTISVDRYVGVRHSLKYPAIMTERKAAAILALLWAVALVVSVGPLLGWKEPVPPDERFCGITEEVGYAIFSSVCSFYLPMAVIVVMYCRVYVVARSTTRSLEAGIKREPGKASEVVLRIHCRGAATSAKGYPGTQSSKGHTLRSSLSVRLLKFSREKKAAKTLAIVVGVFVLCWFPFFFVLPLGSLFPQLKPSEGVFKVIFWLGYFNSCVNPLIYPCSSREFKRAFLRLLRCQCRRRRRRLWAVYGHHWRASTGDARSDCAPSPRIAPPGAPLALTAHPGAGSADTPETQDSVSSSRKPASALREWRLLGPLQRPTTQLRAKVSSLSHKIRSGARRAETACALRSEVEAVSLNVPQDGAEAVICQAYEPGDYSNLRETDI
T2 sequence (P43140 whole entry): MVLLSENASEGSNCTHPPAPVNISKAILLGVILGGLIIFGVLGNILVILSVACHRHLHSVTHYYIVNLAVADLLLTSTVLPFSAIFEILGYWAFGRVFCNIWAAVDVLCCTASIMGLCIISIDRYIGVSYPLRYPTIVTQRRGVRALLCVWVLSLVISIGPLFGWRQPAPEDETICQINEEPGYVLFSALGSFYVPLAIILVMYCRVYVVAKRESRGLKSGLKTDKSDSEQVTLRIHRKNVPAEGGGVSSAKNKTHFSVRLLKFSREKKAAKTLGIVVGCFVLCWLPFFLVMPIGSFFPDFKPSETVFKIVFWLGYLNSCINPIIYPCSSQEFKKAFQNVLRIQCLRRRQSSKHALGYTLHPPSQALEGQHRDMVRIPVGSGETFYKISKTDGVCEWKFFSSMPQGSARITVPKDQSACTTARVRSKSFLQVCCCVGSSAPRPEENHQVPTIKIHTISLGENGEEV
Kind of assay: Affinity for alpha-1 adrenoceptor of rat cerebral cortex was determined by ligand binding using [3H]prazosin. The class given is tissue-based. Put shortly: as §2

Assay [9] concerns Rattus norvegicus. Kind of assay: (§5) Percentage fall in systolic blood pressure after 1 hr at 12.5 mg/kg given perorally. The class given is functional, organism-based. Set-up: dose 12.5 mg/kg. To be noted: Artery. Summed up:
as §1

In assay [10] the test system is Rattus norvegicus. Briefly: (§6) Percentage fall in systolic blood pressure after 3 hr at 25 mg/kg given perorally. The class given is functional, Artery. To be noted: route oral. Summed up: as §1
In assay [11] the test system is Rattus norvegicus. Kind of assay: Percentage fall in systolic blood pressure after 2 hours at 50 mg/kg given perorally. The assay is classed as functional, Artery. To be noted: route oral. Summed up: (§7)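 Male Okamoto-Aoki SHR, four per group, with a concurrent vehicle control group. Oral dosing in water (0.1 mL/10 g) on two consecutive mornings. After the day-2 dose, rats were restrained in a 30 °C chamber. Tail-cuff systolic pressure was taken at 1-4 h from four traces per rat. Result is % decrease versus control mean, by 1-tailed t test, p ≤ 0.05.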

Assay [12] has as its system Rattus norvegicus. Kind of assay: Percentage fall in systolic blood pressure after 3 hours at 12.5 mg/kg given perorally. The class given is functional, organism-based. Also noted: dose 12.5 mg/kg. The following applies: Artery. Summed up: as §7
In assay [13] the test system is Rattus norvegicus. Briefly: Percentage fall in systolic blood pressure after 2 hours at 12.5 mg/kg given perorally. The class given is functional, organism-based. Also noted: dose 12.5 mg/kg. To be noted: Artery. Summed up: as §7
Assay [14] relates to Rattus norvegicus. Kind of assay: Percentage fall in systolic blood pressure after 3 hours at 50 mg/kg given perorally. The following applies: route oral. The assay is classed as functional, Artery. Put shortly: as §7
Assay [15] deals with Rattus norvegicus. Kind of assay: Percentage fall in systolic blood pressure after 4 hours at 12.5 mg/kg given perorally. The assay is classed as functional, organism-based. Set-up: dose 12.5 mg/kg. The following applies: Artery. Put shortly: as §7
Assay [16] relates to Rattus norvegicus. The assay is described as §5. The assay is classed as functional, Artery. The following applies: route oral. Put shortly: as §7
Assay [17] concerns Rattus norvegicus. Kind of assay: Percentage fall in systolic blood pressure after 1 hr at 50 mg/kg given perorally. The class given is functional, Artery. To be noted: route oral. Summed up: as §7
Assay [18] has as its system Rattus norvegicus. Briefly: Percentage fall in systolic blood pressure after 4 hours at 50 mg/kg given perorally. The assay is classed as functional, Artery. To be noted: route oral. Put shortly:
as §7

Assay [19] concerns Rattus norvegicus. Briefly: Percentage fall in systolic blood pressure after 3 hours at 25 mg/kg given perorally. The assay is classed as functional, Artery. To be noted: route oral. Put shortly: as §1
Assay [20] has as its system Rattus norvegicus. Briefly: (§8) Percentage fall in systolic blood pressure after 2 hours at 25 mg/kg given perorally. The class given is functional, Artery. To be noted: route oral. Put shortly: as §1
Assay [21] concerns Rattus norvegicus. Briefly: Percentage fall in systolic blood pressure after 4 hours at 25 mg/kg given perorally. The assay is classed as functional, Artery. To be noted: route oral. Summed up:
as §1

Assay [22] concerns Rattus norvegicus. The description is as §4. The assay is classed as functional, organism-based. Set-up: dose 25 mg/kg. To be noted: Artery. Put shortly: as §1
For assay [23], the system named is Rattus norvegicus. The assay is described as §3. The class given is functional, organism-based. Set-up: dose 25 mg/kg. To be noted: Artery. Summed up:
as §1

The subject of assay [24] is Rattus norvegicus. Described as §6. To be noted: Artery. Also noted: dose 25 mg/kg. The assay is classed as functional, organism-based. Summed up: as §1
Assay [25] deals with Rattus norvegicus. The description is as §8. The assay is classed as functional, organism-based. Also noted: dose 25 mg/kg. The following applies: Artery. Summed up:
as §1

The source made the active and inactive calls. No cut-off for these calls is given here.

Consider `O=C(NC1CCN(CCc2c[nH]c3ccccc23)CC1)c1ccccc1` [INDORAMIN], for which the “Decrease in SBP” value in [1], in assay [6], in assay [7] and in assay [9] was “inactive” throughout. Besides, the “Decrease in SBP” value came out at 28% in assay [2], 27% in [4], 30% in assay [5] and 34% in assay [10]. The “-Log Ki” value in [3] was found to be 4.92; in assay [8], 7.61.
As to `O=C1COC2(CCN(CCc3c[nH]c4ccccc34)CC2)CN1c1ccccc1`, the “Decrease in SBP” value in [11] was 59%; in [12], “Not significant”; in [13], “Not significant”; in assay [14], 45%; in assay [15], “Not significant”; in assay [16], 19%. Besides, the “Decrease in SBP” value in assay [17] came out at 45%; in assay [18], 40%.
`O=C1COC2(CCN(CCc3c[nH]c4ccccc34)CC2)CN1c1cccc(F)c1`: the “Decrease in SBP” value in [19] is 22%; in assay [20], 31%; in assay [4], 29%; in [21] it was 18%.
Take `CN1CC2(CCN(CC(O)C3COc4ccccc4O3)CC2)OCC1=O` (stereo in doubt; 60): the “Decrease in SBP” value in [22] is “Not significant”.
Consider `O=C1COC2(CCN(CC(O)C3COc4ccccc4O3)CC2)CN1c1ccccc1` (stereo unspecified), for which the “Decrease in SBP” value in assay [2] is 25%; in assay [23], “Not significant”; in [5] it was 16%; in [24], “Not significant”.
For `O=C1COC2(CCN(CCc3ccc(O)cc3)CC2)CN1`, the “Decrease in SBP” value in assay [19] was 11%; in assay [4], 13%; in assay [21], 21%; in [25], “Not significant”.
